Experimental data: the RNAGym collection of RNA variant scans (doi:10.1126/science.aae0568)
Variants at the floor of the assay were thinned out.

B1: tRNA (parent)
chain: GUUCCGUUGGCGUAAUGGUAACGCGUCUCCCUCCUAAGGAGAAGACUGCGGGUUCGAGUCCCGUACGGAACG

Variants of: B1
Experiment: yeast fitness relative to wild type (ratio to wild type); higher = fitter; tRNA-Arg(CCU), competitive growth, 37 C, YPD
Procedure, shortened: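 Variants of the tRNA-Arg(CCU) gene, chemically synthesised with a 3% per-site mutation rate at 69 sites, were placed at the native genomic locus in Saccharomyces cerevisiae. The pooled strains were competed in YPD at 37°C for 24 hours in six parallel replicates. Gene amplicons from the start population and from each end population were read by 100-nucleotide paired-end sequencing. Darwinian fitness relative to wild type came from changes in genotype frequencies; genotypes needed ≥ 100 starting reads, and estimates < 0.5 were set to 0.5.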

| Variant | yeast fitness |
| --- | --- |
| C27A U32C A42C C46U C62U | ≤ 0.5 |
| C27G C31G A36U A37U | 0.615 |
| C27U A43C A69C | 0.754 |
| C27G U28A G52A C55U | ≤ 0.5 |
| C27G A43G A70G | ≤ 0.5 |
| C27A C60U C61G A65G | 0.598 |
| C27G U28C | 0.609 |
| C27G U28G | 0.522 |
| C27U A43C C49U | 0.757 |
| C27U A37C G56C G63C U64C | ≤ 0.5 |
| C27A C31G C60G | 0.537 |
| C27G C60U G67C | ≤ 0.5 |
| C27G U47C G50A A57G C60G | 0.636 |
| C27G U54A | 0.544 |
| C27A G52A U54A | ≤ 0.5 |
| C27G G38C C62G C66U | ≤ 0.5 |
| C27A C34G A43U A57C | ≤ 0.5 |
| C27U C30U A42C G58C | ≤ 0.5 |
| C27U C30U C34A C62A | ≤ 0.5 |
| C27G G38C U64A | ≤ 0.5 |
| C27U C30G C33G C34G A40U G52C G56C | ≤ 0.5 |
| C27A G38A | 0.798 |
| C27A G41C A43C C66U | 0.517 |
| C27U C33U A36U | ≤ 0.5 |

| Variant | yeast fitness |
| --- | --- |
| C27G A45G C61U A69U | ≤ 0.5 |
| C27G A40U G68C | 0.523 |
| C27G U35A G52A A57G A69U A70U | ≤ 0.5 |
| C27A A45U | 0.839 |
| C27U C33A C49G | ≤ 0.5 |
| C27A A42G G44C C66U | ≤ 0.5 |
| C27U C33U | 0.664 |
| C27U A36G A42C C49U | 0.574 |
| C27G C30G G56U | 0.543 |
| C27A U28C C29G | 0.633 |
| C27G C31U C49G U59A | ≤ 0.5 |
| C27A A42U | 0.702 |
| C27G C31U A57G | 0.562 |
| C27G C31G C49A U53C | ≤ 0.5 |
| C27G G41A G67A | 0.789 |
| C27G G41A G67U | 0.709 |
| C27A A37U C61U | ≤ 0.5 |
| C27A A45U C49U G67C | ≤ 0.5 |
| C27G C31G C33U | ≤ 0.5 |
| C27G C60G A65U | 0.641 |
| C27G C34U C49U C66G | ≤ 0.5 |
| C27G G38C | 0.5 |
| C27G U32G A40U A42U C55G | ≤ 0.5 |
| C27G A43U | 0.604 |

| Variant | yeast fitness |
| --- | --- |
| C27A A37G U53A | ≤ 0.5 |
| C27U A45C G48A A57U G68C | 0.562 |
| C27A U35A G48A U59C | 0.567 |
| C27A A69U | 0.846 |
| C27A C55G | 0.646 |
| C27A C31A | 0.758 |
| C27G A37G | 0.678 |
| C27G A37U | 0.591 |
| C27A U53A | 0.639 |
| C27U C33G A57G | ≤ 0.5 |
| C27A G58A C66G | 0.512 |
| C27G U64A | 0.665 |
| C27G A36G A65G | ≤ 0.5 |
| C27A C34A | 0.68 |
| C27G C30G C49U C60U G63C | 0.678 |
| C27G U35A A45U G67A | 0.612 |
| C27U C29U A57C | ≤ 0.5 |
| C27G A42U C55U | ≤ 0.5 |
| C27U C30U C34G A37C C61A | ≤ 0.5 |
| C27G A42G G68A | ≤ 0.5 |
| C27G C29U A37U | ≤ 0.5 |
| C27G A45U C49U | ≤ 0.5 |
| C27U C31U G52A | 0.639 |
| C27U A65U | 0.99 |

| Variant | yeast fitness |
| --- | --- |
| C27U C30U A70G | 0.624 |
| C27U A45U G50A A69C | ≤ 0.5 |
| C27G C34A C61U | ≤ 0.5 |
| C27G A36G G52C | ≤ 0.5 |
| C27U A36C A69U | 0.646 |
| C27G C31A C33G C49U G58C A70U | ≤ 0.5 |
| C27G G38A G48C | 0.538 |
| C27A G41C C66U | 0.689 |
| C27A G50A A69U | 0.566 |
| C27A U32A C61G U64C | ≤ 0.5 |
| C27G C30G A40G C49A A65U | ≤ 0.5 |
| C27U A40G | 0.834 |
| C27U A40U | 0.925 |
| C27A G58A | 0.849 |
| C27U A42G G67A | 0.589 |
| C27A C61G G67A | ≤ 0.5 |
| C27G C30U C31A C33G C49U G58C | ≤ 0.5 |
| C27U C31A A45U | 0.747 |
| C27G G67U | 0.632 |
| C27A C31U A36U A45C | ≤ 0.5 |
| C27A G58C A69C | 0.719 |
| C27G A36C G48C | ≤ 0.5 |
| C27A C49G | 0.876 |
| C27G C60U C61G | 0.681 |

| Variant | yeast fitness |
| --- | --- |
| C27U C31A | 0.758 |
| C27G A70C | 0.786 |
| C27G A37G A69U | 0.537 |
| C27A C62U | 0.815 |
| C27G C29U C49U A70U | ≤ 0.5 |
| C27G C29G A40U A45C A57U | ≤ 0.5 |
| C27G A40C | 0.575 |
| C27A A40C A45U A57U | ≤ 0.5 |
| C27G A42U C55U A70C | ≤ 0.5 |
| C27G G63A | 0.665 |
| C27G G63C | 0.582 |
| C27G U28A C34U | ≤ 0.5 |
| C27G U59G | 0.641 |
| C27G A40U U59C | 0.543 |
| C27A A65G C66U | 0.772 |
| C27U C31A U64G | ≤ 0.5 |
| C27G C49U G63C | ≤ 0.5 |
| C27A G56C C66G | ≤ 0.5 |
| C27G G51C | 0.78 |
| C27A G50C C62G C66U | 0.606 |
| C27G C29U C49U | ≤ 0.5 |
| C27G G41A | 1.03 |
| C27U C33G A43U C60G | ≤ 0.5 |
| C27G G41A G68C | 0.71 |

| Variant | yeast fitness |
| --- | --- |
| C27U A36G G56C | ≤ 0.5 |
| C27A C55U C66A | ≤ 0.5 |
| C27G U53C G56A C66U | ≤ 0.5 |
| C27U C33U A40C C55A A65G | 0.503 |
| C27G C31A A69U | 0.589 |
| C27G A43C G63C | ≤ 0.5 |
| C27G A37C G48C C55A G63A | 0.526 |
| C27U A43C U64C | 0.732 |
| C27U A40G C62G G68A | ≤ 0.5 |
| C27A G41C A57U | 0.611 |
| C27G U47A | 0.702 |
| C27A A37C G44A U53G | ≤ 0.5 |
| C27U C33G A43G A45C | 0.634 |
| C27U A40G G44A | 0.513 |
| C27A C61G A69G | ≤ 0.5 |
| C27A U28A G41A G48A | 0.75 |
| C27A G56C | 0.627 |
| C27A U28C C29G A65U | ≤ 0.5 |
| C27G U28G C66G G67C | ≤ 0.5 |
| C27G C30U C46A | 0.655 |
| C27A U35C A42U | ≤ 0.5 |
| C27G C46U | 0.972 |
| C27G C46A | 0.933 |
| C27G C46G | 1.11 |

| Variant | yeast fitness |
| --- | --- |
| C27U A37C C60G A65G | ≤ 0.5 |
| C27G G48C C49G | 0.503 |
| C27G G39A C46U | 0.74 |
| C27G C30U G52C | 0.507 |
| C27G G50A C60G | 0.778 |
| C27G A43C A57U | 0.599 |
| C27U C31G A69C | 0.604 |
| C27G G52A G63A | 0.533 |
| C27G A45C C55G G58C | ≤ 0.5 |
| C27G G38C C49G A70G | ≤ 0.5 |
| C27A G58C U64G | ≤ 0.5 |
| C27G C30G C49U C61A | ≤ 0.5 |
| C27G A36G G68A | ≤ 0.5 |
| C27A C29G C49G G51C U54C | ≤ 0.5 |
| C27U C30A A69U | 0.585 |
| C27G G68C | 0.65 |
| C27U A65G G68A | 0.563 |
| C27G U32C C62U | 0.62 |
| C27G C60U | ≤ 0.5 |
| C27G C60A | ≤ 0.5 |
| C27U C30U C46U U54G | ≤ 0.5 |
| C27G C29G C49U | ≤ 0.5 |
| C27G G41A C49G G56C | ≤ 0.5 |
